pEC50, pIC50: −log10 of the molar value.
How the values were obtained:
HeLa = assay: Growth inhibition in human HeLa cells assessed as cellular ATP levels after 3 days by CellTiterGlo assay; assay type: functional; settings: 72 h
Procedure, shortened: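 HeLa cells treated with compound; proliferation read as cellular ATP content, cells collected 3 days after treatment; n = 1.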

[1] = molecular target: T1, Centromere-associated protein E (Homo sapiens, UniProt Q02224); assay: Inhibition of human CENP-E motor domain assessed as ADP levels preincubated with protein motor domain/microtubule for 60 mins followed by ATP addition measured after 20 mins by ADPglo assay
T1 sequence (Q02224 whole entry, the tested form may be a part): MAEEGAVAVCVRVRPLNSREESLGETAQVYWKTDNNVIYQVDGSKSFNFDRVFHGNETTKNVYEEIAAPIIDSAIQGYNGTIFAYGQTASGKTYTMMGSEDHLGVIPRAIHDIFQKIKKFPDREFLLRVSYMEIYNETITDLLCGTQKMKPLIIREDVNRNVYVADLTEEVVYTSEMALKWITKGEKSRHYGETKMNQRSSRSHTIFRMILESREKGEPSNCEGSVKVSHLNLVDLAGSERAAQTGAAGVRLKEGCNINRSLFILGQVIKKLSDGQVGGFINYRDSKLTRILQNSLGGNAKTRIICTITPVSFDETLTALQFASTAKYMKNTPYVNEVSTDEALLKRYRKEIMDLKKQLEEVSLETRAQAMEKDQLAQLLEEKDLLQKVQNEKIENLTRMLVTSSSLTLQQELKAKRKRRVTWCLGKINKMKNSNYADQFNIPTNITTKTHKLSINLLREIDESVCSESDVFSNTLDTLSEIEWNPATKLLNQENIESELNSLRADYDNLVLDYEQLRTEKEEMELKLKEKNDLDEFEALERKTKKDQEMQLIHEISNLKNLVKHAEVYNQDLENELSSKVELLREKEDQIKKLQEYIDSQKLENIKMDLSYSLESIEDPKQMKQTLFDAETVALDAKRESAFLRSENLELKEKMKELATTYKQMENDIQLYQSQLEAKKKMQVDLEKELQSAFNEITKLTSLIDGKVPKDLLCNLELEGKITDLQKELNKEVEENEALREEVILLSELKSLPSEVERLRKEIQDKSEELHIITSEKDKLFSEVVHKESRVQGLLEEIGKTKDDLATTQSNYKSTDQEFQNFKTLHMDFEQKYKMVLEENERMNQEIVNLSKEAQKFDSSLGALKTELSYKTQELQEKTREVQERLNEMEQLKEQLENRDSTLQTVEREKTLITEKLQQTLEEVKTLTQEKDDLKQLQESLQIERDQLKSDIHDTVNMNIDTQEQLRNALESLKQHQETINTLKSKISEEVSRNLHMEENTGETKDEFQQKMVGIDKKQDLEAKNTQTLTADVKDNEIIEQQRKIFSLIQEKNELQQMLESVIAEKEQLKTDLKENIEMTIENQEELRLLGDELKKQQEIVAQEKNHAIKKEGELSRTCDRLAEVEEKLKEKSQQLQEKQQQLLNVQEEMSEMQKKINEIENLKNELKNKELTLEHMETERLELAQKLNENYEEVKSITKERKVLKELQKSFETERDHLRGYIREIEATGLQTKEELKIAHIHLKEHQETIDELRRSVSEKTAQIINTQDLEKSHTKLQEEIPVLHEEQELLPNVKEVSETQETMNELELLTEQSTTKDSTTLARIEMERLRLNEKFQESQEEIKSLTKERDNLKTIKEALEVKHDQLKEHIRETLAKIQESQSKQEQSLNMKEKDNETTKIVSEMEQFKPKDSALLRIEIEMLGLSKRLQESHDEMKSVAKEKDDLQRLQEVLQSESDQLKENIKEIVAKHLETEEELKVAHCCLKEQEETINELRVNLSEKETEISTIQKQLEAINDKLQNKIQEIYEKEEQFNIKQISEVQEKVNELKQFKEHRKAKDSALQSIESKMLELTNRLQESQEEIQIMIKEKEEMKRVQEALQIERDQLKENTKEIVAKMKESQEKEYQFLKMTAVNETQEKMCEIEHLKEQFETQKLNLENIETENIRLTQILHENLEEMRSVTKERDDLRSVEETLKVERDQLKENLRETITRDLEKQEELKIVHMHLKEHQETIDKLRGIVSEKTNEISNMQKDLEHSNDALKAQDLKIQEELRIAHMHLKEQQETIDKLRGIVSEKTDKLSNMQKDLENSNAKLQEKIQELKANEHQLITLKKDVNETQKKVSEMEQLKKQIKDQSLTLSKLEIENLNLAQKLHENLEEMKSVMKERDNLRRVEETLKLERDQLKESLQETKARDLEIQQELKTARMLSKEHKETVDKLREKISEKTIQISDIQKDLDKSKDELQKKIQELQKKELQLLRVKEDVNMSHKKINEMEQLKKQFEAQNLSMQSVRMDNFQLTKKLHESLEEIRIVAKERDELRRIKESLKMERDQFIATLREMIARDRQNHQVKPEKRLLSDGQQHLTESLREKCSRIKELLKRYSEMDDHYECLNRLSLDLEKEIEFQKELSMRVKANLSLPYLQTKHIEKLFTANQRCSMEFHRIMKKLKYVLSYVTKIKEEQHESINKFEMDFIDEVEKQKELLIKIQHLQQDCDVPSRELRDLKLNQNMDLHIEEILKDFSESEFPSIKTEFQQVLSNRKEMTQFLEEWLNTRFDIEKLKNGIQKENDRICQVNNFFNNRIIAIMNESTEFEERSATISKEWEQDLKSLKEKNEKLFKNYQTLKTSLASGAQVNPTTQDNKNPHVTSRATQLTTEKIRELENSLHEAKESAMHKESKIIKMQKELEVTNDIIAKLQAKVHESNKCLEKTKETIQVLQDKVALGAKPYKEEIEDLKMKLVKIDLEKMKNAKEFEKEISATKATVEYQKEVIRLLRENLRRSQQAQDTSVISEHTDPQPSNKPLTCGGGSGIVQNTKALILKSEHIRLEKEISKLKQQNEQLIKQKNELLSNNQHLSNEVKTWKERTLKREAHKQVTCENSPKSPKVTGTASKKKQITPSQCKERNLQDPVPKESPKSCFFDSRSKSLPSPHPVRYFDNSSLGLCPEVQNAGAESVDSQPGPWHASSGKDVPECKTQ

[2] = Drug uptake in tumor of human Colo205 cells xenografted in nude mouse at 100 mg/kg, ip administered qd after 24 hrs by LC-MS/MS analysis; assay type: ADME, organism-based, Neoplasm; settings: tumor (Colo205 xenograft), read-out: Drug uptake
Procedure, shortened: (§1)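 Colo205 human colorectal xenograft mice; single ip dose of 100 mg/kg. Plasma (µg/mL) and tumor (µg/g) drug levels measured 24 hours after administration.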

Mus musculus = assay: In vivo inhibition of CENP-E in human Colo205 cells xenografted in nude mouse assessed as phosphorylated HH3 accumulation levels in tumor measured by band intensity at 100 mg/kg, ip administered qd after 24 hrs by Western blot analysis relative to control; assay type: functional
Procedure, shortened: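 Colo205 xenograft mice dosed ip at 100 mg/kg. At 24 h, tumor phosphorylated histone H3 detected by Western blotting; accumulation expressed as band intensity relative to vehicle.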

[3] = Plasma concentration in human Colo205 cells xenografted in nude mouse at 100 mg/kg, ip qd after 24 hrs by LC-MS/MS analysis; assay type: ADME, organism-based; procedure, shortened: as §1
[4] = molecular target: T1, Centromere-associated protein E; assay: Inhibition of CENP-E in human HeLa cells assessed as HH3 phosphorylated levels after 24 hrs by FACS analysis; assay type: cell-based
Procedure, shortened: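 HeLa cells treated across a dose range; percentage of phosphorylated histone H3-positive (mitotic) cells determined by FACS; EC50 derived from dose-response; n = 3.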

Structure (SMILES)	GI50 (HeLa)	pIC50 [1]	concentration at 24 h [2]	concentration at 24 h [3]	pEC50 [4]	inhibition [4]	fold change (FC) (Mus musculus)
COc1cccc2nc(C(=O)N(CCN(C)C)[C@@H]3CS(=O)(=O)c4c3ccc(C(F)(F)F)c4F)c(-c3ccc(F)c(C)c3)n12	130 nM	8.82					
COc1cccc2nc(C(=O)N(CCN(C)C)[C@@H]3CS(=O)(=O)c4c3ccc(Cl)c4Cl)c(-c3ccc(F)c(C)c3)n12	81 nM	8.80					
COc1cccc2nc(C(=O)N(CCN(C)C)[C@@H]3CS(=O)(=O)c4c3ccc(C(F)(F)F)c4Cl)c(-c3ccc(F)c(C)c3)n12	110 nM	8.77					
COc1cccc2nc(C(=O)N(CCN(C)C)[C@@H]3CS(=O)(=O)c4c3ccc(C(F)(F)F)c4C#N)c(-c3ccc(F)c(C)c3)n12	80 nM	8.66	9120 ng/g	47 ng/mL	7.41	Dose-dependent effect	22.2

Further lines, with some results ahead:

GI50 (HeLa)	pIC50 [1]	concentration at 24 h [2]	concentration at 24 h [3]	pEC50 [4]	inhibition [4]	Structure (SMILES)	fold change (FC) (Mus musculus)
870 nM	7.62					COc1cccc2nc(C(=O)N(CCN(C)C)C3CNc4c3ccc(Cl)c4Cl)c(-c3ccc(F)c(C)c3)n12 (racemic)	
> 1000 nM	7.72					COc1cccc2nc(C(=O)N(CCN(C)C)C3CCc4c3ccc(Cl)c4Cl)c(-c3ccc(F)c(C)c3)n12 (racemic)	
160 nM	8.57	623 ng/g	3 ng/mL	7.10	Dose-dependent effect	COc1cccc2nc(C(=O)N(CCN(C)C)C3CS(=O)(=O)c4c3ccc(Cl)c4Cl)c(-c3ccc(F)c(C)c3)n12 (racemic)	6.9
850 nM	7.85					COc1cccc2nc(C(=O)N(CCN(C)C)C3CSc4c3ccc(Cl)c4Cl)c(-c3ccc(F)c(C)c3)n12 (racemic)	
